Results as given in ChEMBL document CHEMBL4020701, “A strategy for dual inhibition of the proteasome and fatty acid synthase with belactosin C-orlistat hybrids” (Bioorg Med Chem, 2017).
pIC50: −log10 of the molar value.

Tests used:
Fatty acid synthase [1] = biological target: T1, Fatty acid synthase (Homo sapiens, UniProt P49327); test: Inhibition of human FAS thioster domain preincubated for 30 mins followed by 4-methylumbelliferyl heptanoate substrate addition measured every 5 mins for 60 mins by fluorescence assay
Target sequence in this assay (P49327 whole entry, the tested form may be a part): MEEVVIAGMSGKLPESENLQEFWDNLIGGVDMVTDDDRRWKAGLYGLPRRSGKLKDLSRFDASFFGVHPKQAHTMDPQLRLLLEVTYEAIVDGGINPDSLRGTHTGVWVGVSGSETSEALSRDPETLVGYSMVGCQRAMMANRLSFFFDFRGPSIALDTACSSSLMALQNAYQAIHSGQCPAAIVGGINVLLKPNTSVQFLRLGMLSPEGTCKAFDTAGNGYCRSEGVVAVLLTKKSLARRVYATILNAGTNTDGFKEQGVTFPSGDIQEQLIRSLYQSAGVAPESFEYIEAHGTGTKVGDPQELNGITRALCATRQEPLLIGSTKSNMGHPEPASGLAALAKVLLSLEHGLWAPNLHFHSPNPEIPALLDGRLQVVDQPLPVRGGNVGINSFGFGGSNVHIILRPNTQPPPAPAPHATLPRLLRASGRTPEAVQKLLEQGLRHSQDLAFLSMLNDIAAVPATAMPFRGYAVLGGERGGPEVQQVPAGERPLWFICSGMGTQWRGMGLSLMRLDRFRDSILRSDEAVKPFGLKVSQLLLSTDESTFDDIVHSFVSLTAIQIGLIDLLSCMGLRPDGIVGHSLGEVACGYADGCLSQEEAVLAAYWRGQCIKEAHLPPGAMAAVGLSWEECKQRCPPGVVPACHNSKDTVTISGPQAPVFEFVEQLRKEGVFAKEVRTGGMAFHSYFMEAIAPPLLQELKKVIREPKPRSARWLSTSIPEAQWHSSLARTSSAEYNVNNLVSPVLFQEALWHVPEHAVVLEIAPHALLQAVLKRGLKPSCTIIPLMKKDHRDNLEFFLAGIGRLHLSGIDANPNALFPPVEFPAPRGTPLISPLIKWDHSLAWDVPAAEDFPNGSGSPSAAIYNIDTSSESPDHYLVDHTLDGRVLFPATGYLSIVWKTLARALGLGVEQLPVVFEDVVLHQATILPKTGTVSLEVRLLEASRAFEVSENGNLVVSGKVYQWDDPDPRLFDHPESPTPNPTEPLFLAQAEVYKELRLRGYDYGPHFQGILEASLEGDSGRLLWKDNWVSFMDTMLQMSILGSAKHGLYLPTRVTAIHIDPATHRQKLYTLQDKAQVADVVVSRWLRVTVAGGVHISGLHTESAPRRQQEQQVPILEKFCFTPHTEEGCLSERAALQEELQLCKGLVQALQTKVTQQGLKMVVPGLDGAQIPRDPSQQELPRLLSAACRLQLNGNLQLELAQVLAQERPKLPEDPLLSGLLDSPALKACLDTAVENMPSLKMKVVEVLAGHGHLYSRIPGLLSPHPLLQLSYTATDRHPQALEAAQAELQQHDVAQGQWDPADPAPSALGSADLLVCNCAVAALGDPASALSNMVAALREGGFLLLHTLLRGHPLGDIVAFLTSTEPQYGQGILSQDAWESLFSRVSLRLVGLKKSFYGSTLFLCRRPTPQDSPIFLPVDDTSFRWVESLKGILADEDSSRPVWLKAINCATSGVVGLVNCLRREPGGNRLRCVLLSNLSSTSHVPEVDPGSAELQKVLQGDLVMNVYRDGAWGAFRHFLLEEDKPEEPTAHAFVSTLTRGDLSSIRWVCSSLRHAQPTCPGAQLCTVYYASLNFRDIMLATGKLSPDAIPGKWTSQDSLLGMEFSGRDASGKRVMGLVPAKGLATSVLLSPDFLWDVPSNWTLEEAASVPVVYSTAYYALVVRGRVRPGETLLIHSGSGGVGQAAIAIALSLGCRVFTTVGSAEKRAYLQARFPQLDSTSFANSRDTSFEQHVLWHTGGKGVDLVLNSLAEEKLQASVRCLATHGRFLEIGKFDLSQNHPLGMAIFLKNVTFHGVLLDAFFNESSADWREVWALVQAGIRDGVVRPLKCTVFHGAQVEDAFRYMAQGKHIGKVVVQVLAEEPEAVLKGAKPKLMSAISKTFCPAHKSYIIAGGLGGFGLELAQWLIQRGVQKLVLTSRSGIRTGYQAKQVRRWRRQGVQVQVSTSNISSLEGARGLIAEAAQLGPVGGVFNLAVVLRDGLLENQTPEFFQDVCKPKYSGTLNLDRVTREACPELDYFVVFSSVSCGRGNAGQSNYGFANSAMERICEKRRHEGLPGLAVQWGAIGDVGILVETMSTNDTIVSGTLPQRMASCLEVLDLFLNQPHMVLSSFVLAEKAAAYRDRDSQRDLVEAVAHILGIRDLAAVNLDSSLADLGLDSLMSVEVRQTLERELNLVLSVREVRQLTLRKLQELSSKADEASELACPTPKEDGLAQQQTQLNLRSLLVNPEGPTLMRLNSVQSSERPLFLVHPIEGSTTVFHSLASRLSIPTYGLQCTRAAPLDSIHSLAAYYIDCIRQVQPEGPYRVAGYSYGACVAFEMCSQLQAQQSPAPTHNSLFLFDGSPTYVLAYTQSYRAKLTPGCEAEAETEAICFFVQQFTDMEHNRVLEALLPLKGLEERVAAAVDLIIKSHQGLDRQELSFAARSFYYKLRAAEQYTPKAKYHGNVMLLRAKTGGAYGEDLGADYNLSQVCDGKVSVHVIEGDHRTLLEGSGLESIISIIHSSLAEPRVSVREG

Fatty acid synthase [2] = biological target: T1, Fatty acid synthase; test: Competitive inhibition of human FAS thioster domain in MCF cells preincubated for 30 mins followed by TAMRA-N3 labelled (S)-4-ethynylbenzyl 2-((S)-2-(benzyloxycarbonylamino)-6-((2R,3S)-3-hexyl-4-oxooxetane-2-carboxamido)hexanamido)propanoate probe addition after 30 mins […]; assay type: cell-based
Outline: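 MCF-7 cells at 80–90% confluency in serum-free medium, pre-incubated 30 min at 37 °C with competitor (10 → 100 µM, 1–10-fold excess over probe; DMSO ≤0.1%). Alkyne probe then added at 10 µM final for 30 min. Cells lysed in NP-40/deoxycholate, protein normalized by BCA, clicked to TAMRA-N3 (CuSO4/TCEP/TBTA, 1–1.5 h RT), resolved by SDS-PAGE, read by in-gel fluorescence.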
Target sequence in this assay (P49327 whole entry, looked up, the tested form may be a part): as the sequence (P49327 whole entry, the tested form may be a part) above

[3] = Half life in DMEM medium at 5 uM in presence of 5% FBS by HPLC method; assay type: physicochemical; settings: cattle
Outline: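 Compound at 5 µM final in DMEM with 5% FBS at 37 °C, 5% CO2. Aliquots quenched with pH 2.0 phosphate buffer plus acetonitrile and vortexed to precipitate serum protein. Clear supernatant analysed by C18 HPLC as % β-lactone remaining versus initial. Triplicate.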

HeLa = test: Cytotoxicity against human HeLa cells assessed as reduction in cell viability after 24 hrs by MTT assay; assay type: functional, cell-based
Outline: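 HeLa cells grown in DMEM with 10% FBS were seeded at 5000/well and left overnight. MTT was then added for 4 h, the formazan dissolved in DMSO and A570 read. IC50 came from dose-response curves; mean ± SEM of three independent experiments.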

[4] = Half life in DMEM medium at 5 uM in absence of 5% FBS by HPLC method; assay type: physicochemical
Outline: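 Compound diluted from DMSO stock to 5 µM final in DMEM (pH 7.5) and held at 37 °C under 5% CO2. Aliquots taken at intervals and quenched with pH 2.0 phosphate buffer. Remaining β-lactone quantified by C18 HPLC integration against initial compound. Run in triplicate.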

[5] = biological target: T2, Proteasome Macropain subunit MB1 (Homo sapiens, UniProt P28074); test: Inhibition of chymotrypsin-like activity of 20S proteasome in human red blood cells pretreated for 20 mins followed by Suc-Leu-Leu-Val-Tyr-AMC substrate addition by fluorescence assay; assay type: cell-based
T2 sequence (P28074 whole entry): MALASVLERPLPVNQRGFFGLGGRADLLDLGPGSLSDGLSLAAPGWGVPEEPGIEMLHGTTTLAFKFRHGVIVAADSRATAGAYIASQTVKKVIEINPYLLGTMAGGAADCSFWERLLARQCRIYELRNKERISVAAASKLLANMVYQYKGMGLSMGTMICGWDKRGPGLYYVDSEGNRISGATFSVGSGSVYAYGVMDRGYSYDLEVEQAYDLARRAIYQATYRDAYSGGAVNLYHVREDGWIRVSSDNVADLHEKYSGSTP
Outline: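 20S proteasome (50 ng) from human erythrocytes, preincubated 20 min at 37 °C in 20 mM Tris pH 7.5 with inhibitor series. AMC substrate then added: 10 µM Suc-LLVY for chymotrypsin-like, 20 µM Boc-LRR for trypsin-like, 20 µM Z-LLE for caspase-like. Hydrolysis followed at 360/460 nm for 600 s; the linear rate was fitted to a four-parameter curve for IC50. Triplicate.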

Fatty acid synthase [6] = biological target: T1, Fatty acid synthase; test: Inhibition of FAS thioster domain (unknown origin)
Outline: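 Human FAS-TE (500 nM) in 100 mM Tris-HCl, 50 mM NaCl, pH 7.4, preincubated 30 min at 37 °C with compound (0.32–100 µM and/or 0.08–10 µM final, DMSO). Reaction started with 4-methylumbelliferyl heptanoate. Fluorescence (350/450 nm) read every 5 min for 60 min, substrate-only background. IC50 by four-parameter fit; triplicate.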
Target sequence in this assay (P49327 whole entry, the tested form may be a part): as the sequence (P49327 whole entry, the tested form may be a part) above

| pIC50 (Fatty acid synthase [1]) | pIC50 [5] | Compound | also measured |
| --- | --- | --- | --- |
| 5.32 |  | CCCCCC[C@@H]1C(=O)O[C@H]1C(=O)NCCCC[C@H](NC(=O)[C@H](C)NC(=O)c1ccc(Br)cc1)C(=O)OCc1ccccc1 |  |
| 5.51 |  | CCCCCC[C@@]1(C)C(=O)O[C@@H]1C(=O)NCCCC[C@H](NC(=O)[C@H](C)NC(=O)OCc1ccccc1)C(=O)OCc1ccccc1 |  |
| 5.82 | 6.43 | CCCCCC[C@@H]1C(=O)O[C@H]1C(=O)NCCCC[C@H](NC(=O)OCc1ccccc1)C(=O)N[C@@H](C)C(=O)OCc1ccccc1 | inhibition (Fatty acid synthase [2]): Dose-dependent effect; t1/2 [3]: < 3 min; pIC50 (HeLa): 4.34; t1/2 [4]: 20 min |
|  |  | CC(C)C[C@@H]1C(=O)O[C@H]1C(=O)NCCC[C@H](NC(=O)[C@H](C)NC(=O)OCc1ccccc1)C(=O)OCc1ccccc1 | pIC50 (Fatty acid synthase [6]): 5.40 to 6.80 |
| 5.26 | 6.29 | CCCCCC[C@@H]1C(=O)O[C@H]1C(=O)NCCCC[C@@H]1NC(=O)N([C@@H](C)C(=O)OCc2ccccc2)C1=O |  |
|  |  | CCC[C@@H]1C(=O)O[C@H]1C(=O)NCCC[C@H](NC(=O)[C@H](C)NC(=O)OCc1ccccc1)C(=O)OCc1ccccc1 | pIC50 (Fatty acid synthase [6]): 5.40 to 6.80 |
|  | < 4.00 | CCCCCCCCCCC[C@@H](C[C@@H]1OC(=O)[C@H]1CCCCCC)OC(=O)[C@H](CC(C)C)NC=O [ORLISTAT] |  |
| 5.36 | 6.15 | CCCCCC[C@@H]1C(=O)O[C@H]1C(=O)NCCC[C@H](NC(=O)[C@H](C)NC(=O)OCc1ccccc1)C(=O)OCc1ccccc1 | pIC50 (Fatty acid synthase [6]): 5.40 to 6.80 |
| 5.40 | 6.59 | C#Cc1ccc(COC(=O)[C@H](C)NC(=O)[C@H](CCCCNC(=O)[C@@H]2OC(=O)[C@H]2CCCCCC)NC(=O)OCc2ccccc2)cc1 |  |
| 5.92 |  | CCCCCC[C@@]1(C)C(=O)O[C@H]1C(=O)NCCCC[C@H](NC(=O)[C@H](C)NC(=O)OCc1ccccc1)C(=O)OCc1ccccc1 |  |
| 4.90 | 5.57 | CCCCCC[C@H]1C(=O)O[C@@H]1C(=O)NCCCC[C@H](NC(=O)OCc1ccccc1)C(=O)N[C@@H](C)C(=O)OCc1ccccc1 |  |
| 5.58 |  | CCCCCC[C@]1(C)C(=O)O[C@H]1C(=O)NCCCC[C@H](NC(=O)[C@H](C)NC(=O)OCc1ccccc1)C(=O)OCc1ccccc1 | t1/2 [3]: 120 min; t1/2 [4]: 70 min |
